According to ChEMBL document CHEMBL3244011, “(Aryloxy)[p-(aryloxy)phenyl]- and (aryloxy)[p-(arylthio)phenyl]acetic acids and esters as hypolipidemic agents” (1979):

What was measured:
Format in all cases: functional
Parameters in all cases: scale not given: the % may be the effect or the level left
[1] = system: Rattus norvegicus; assay: Hypolipidemic activity in COBBS-CD rat assessed as reduction in serum triglyceride level at 0.1% administered with chow diet after 5 days relative to control
Outline: (§1)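 The compound was given in ground chow at 0.1, 0.03 or 0.01% w/w (about 100, 30 and 10 mg/kg) to male COBBS-CD rats (n=4; solvent-chow controls n=8) for 5 days ad libitum. Rats were killed by decapitation and blood collected. Serum triglycerides were assayed by an automated method and compared with controls; ± values are SD.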

[2] = system: Rattus norvegicus; assay: Hypolipidemic activity in COBBS-CD rat assessed as reduction in serum triglyceride level at 0.01% administered with chow diet after 5 days relative to control; outline: as §1
[3] = system: Rattus norvegicus; assay: Hypolipidemic activity in COBBS-CD rat assessed as reduction in serum sterol level at 0.01% administered with chow diet after 5 days relative to control
Outline: (§2)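 Male COBBS-CD rats, four per treated group and eight per control group. The compound was mixed into ground rat chow at 0.1, 0.03 or 0.01% w/w (about 100, 30 and 10 mg/kg). Control chow received only the mixing solvent (methanol-chloroform 1:3 v/v). Food and water were ad libitum for 5 days, then rats were decapitated and blood collected. Serum sterols were measured by an automated method and expressed relative to controls; ± values are SD.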

[4] = system: Rattus norvegicus; assay: Hypolipidemic activity in COBBS-CD rat assessed as reduction in serum sterol level at 0.1% administered with chow diet after 5 days relative to control; outline: as §2
[5] = system: Rattus norvegicus; assay: Hypolipidemic activity in COBBS-CD rat assessed as reduction in serum sterol level at 0.03% administered with chow diet after 5 days relative to control; outline: as §2
[6] = system: Rattus norvegicus; assay: Hypolipidemic activity in COBBS-CD rat assessed as reduction in serum triglyceride level at 0.03% administered with chow diet after 5 days relative to control; outline: as §1

Compound	Activity [1]	Activity [2]	Activity [3]	Activity [4]	Activity [5]	Activity [6]
COC(=O)C(Oc1cc(C(C)(C)C)cc(C(C)(C)C)c1)c1ccc(Oc2ccc(Cl)cc2)cc1 (configuration not stated)	7%	23%	-30%	-6%	-12%	-7%
COC(=O)C(Oc1cc(Cl)cc(Cl)c1)c1ccc(Oc2ccc(Cl)cc2)cc1 (configuration not stated)	47%	-44%	-11%	26%	10%	6%
COC(=O)C(Oc1ccc2c(c1)CCC2)c1ccc(Oc2ccc(Cl)cc2)cc1 (configuration not stated)	52%	37%	26%	25%	30%	51%
COC(=O)C(Oc1ccc(F)cc1)c1ccc(Oc2ccc(S(C)(=O)=O)cc2)cc1 (configuration not stated)	3%	16%	-3%	10%	-1%	-8%
CCOC(=O)C(Oc1ccc(Cl)cc1)c1ccc(Oc2ccc(Cl)cc2)cc1 (configuration not stated)	60%	40%	18%	25%	25%	51%
COC(=O)C(Oc1ccc(C2(C)CCCCC2)cc1)c1ccc(Oc2ccc(Cl)cc2)cc1 (configuration not stated)	65%	64%	26%	18%	13%	70%
COC(=O)C(Oc1ccc(NC(C)=O)cc1)c1ccc(Oc2ccc(Cl)cc2)cc1 (configuration not stated)	13%	-9%	-4%	-3%	-11%	-20%
COC(=O)C(Oc1ccc(C2CCCCC2)cc1)c1ccc(Oc2cccc(C(F)(F)F)c2)cc1 (configuration not stated)	59%	40%	8%	20%	18%	34%
COC(=O)C(Oc1ccc(C2CCCCC2)cc1)c1ccc(Sc2ccc(Cl)cc2)cc1 (configuration not stated)	45%	33%	14%	19%	15%	44%
COC(=O)C(Oc1ccc(Cl)cc1)c1ccc(Sc2ccc(Cl)cc2)cc1 (configuration not stated)	64%	66%	17%	25%	25%	62%
COC(=O)C(Oc1cccc(C(C)(C)C)c1)c1ccc(Oc2ccc(C(C)(C)C)cc2)cc1 (configuration not stated)	33%	21%	-5%	4%	6%	13%
COC(=O)C(Oc1ccc(C)c(C)c1)c1ccc(Oc2ccc(Cl)cc2)cc1 (configuration not stated)	63%	23%	18%	46%	28%	45%
COC(=O)C(Oc1ccc2ccc(=O)oc2c1)c1ccc(Oc2ccc(Cl)cc2)cc1 (configuration not stated)	-16%	4%	-5%	-4%	7%	-23%
COC(=O)C(Oc1ccc(Cl)cc1)c1ccc(Oc2ccc(Cl)c3ccccc23)cc1 (configuration not stated)	38%	33%	6%	23%	17%	12%
COC(=O)C(Oc1cccc2c1CCCC2)c1ccc(Oc2ccc(Cl)cc2)cc1 (configuration not stated)	41%	-34%	1%	23%	14%	-1%
COC(=O)C(Oc1ccc(Cl)cc1)c1ccc(Oc2ccc(C(C)(C)C)cc2)cc1 (configuration not stated)	46%	25%	17%	7%	11%	30%
COC(=O)C(Oc1ccc(Cl)c(Cl)c1)c1ccc(Oc2ccc(Cl)cc2)cc1 (configuration not stated)	67%	14%	5%	24%	26%	60%
COC(=O)C(Oc1ccc(C2CCCCC2)cc1)c1ccc(Oc2ccc(C(C)(C)C)cc2)cc1 (configuration not stated)	52%	29%	-5%	33%	16%	49%
COC(=O)C(Oc1ccc(C(C)(C)C)cc1)c1ccc(Sc2ccc(Cl)cc2)cc1 (configuration not stated)	59%	45%	10%	12%	27%	56%
COC(=O)C(Oc1cccc(C(C)(C)C)c1)c1ccc(Oc2ccc(Cl)cc2)cc1 (configuration not stated)	63%	41%	23%	41%	20%	49%
COC(=O)C(Oc1cccc2ccccc12)c1ccc(Oc2ccc(Cl)cc2)cc1 (configuration not stated)	39%	–	–	4%	3%	36%
O=C(O)C(Oc1ccc(Cl)cc1)c1ccc(Oc2ccc(Cl)cc2)cc1 (configuration not stated)	60%	34%	12%	31%	23%	50%
COC(=O)C(Oc1cccc(C(F)(F)F)c1)c1ccc(Oc2ccc(Cl)cc2)cc1 (configuration not stated)	61%	18%	-6%	28%	16%	47%
COC(=O)C(Oc1ccc(C(F)(F)F)cc1)c1ccc(Oc2ccc(Cl)cc2)cc1 (configuration not stated)	53%	60%	24%	20%	28%	51%
O=C(O)C(Oc1cccc(C(F)(F)F)c1)c1ccc(Cl)cc1 (configuration not stated) [METAGLIDASEN]	49%	14%	25%	26%	14%	10%
O=C(O)C(Oc1ccc(F)cc1)c1ccc(Oc2ccc(Cl)cc2)cc1 (configuration not stated)	58%	20%	41%	29%	28%	48%
COC(=O)C(Oc1ccc2c(c1)CCCC2)c1ccc(Oc2ccc(Cl)cc2)cc1 (configuration not stated)	47%	8%	24%	42%	26%	35%
COC(=O)C(Oc1ccc(Cl)c2c1CCCC2)c1ccc(Oc2ccc(Cl)cc2)cc1 (configuration not stated)	54%	24%	-1%	25%	30%	28%
COC(=O)C(Oc1cc(Cl)c(Cl)c(Cl)c1)c1ccc(Oc2ccc(Cl)cc2)cc1 (configuration not stated)	55%	15%	3%	30%	-2%	46%
